The text below walks through data of ChEMBL document CHEMBL3351935, “The synthesis, antimalarial activity and CoMFA analysis of novel aminoalkylated quercetin analogs” (Bioorg Med Chem Lett, 2015).

What is called solubility is the concentration that dissolves in the medium under given conditions. Read a low solubility as a poorly soluble substance. In general, IC50 refers to the concentration needed to halve the response being measured. In general, inhibition refers to the relative decrease from the control value, in per cent.

A short description of series [1]: Aqueous solubility of the compound at 1 mM by UV spectroscopic assay. In kind it is physicochemical. The conditions noted are these: buffer. The procedure, abridged: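 Modified UV-spectroscopic method on the free base. A 1 mM DMSO stock was diluted to 4, 8, 12, 16 and 20 μM (2% DMSO in water) to build calibration curves. Each compound was suspended in medium to saturation, centrifuged at 8000 rpm for 10 min and filtered. Absorbance was read at 280 nm, 25 °C, and concentration was taken from the calibration best-fit line.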

Series [2] deals with Plasmodium falciparum. Description: Antimalarial activity against chloroquine-resistant/mefloquine-sensitive Plasmodium falciparum W2 by malaria SYBR green 1-based fluorescence (MSF) assay. In kind it is functional, organism-based.
Series [3] deals with Plasmodium falciparum. The series is described as follows: Antimalarial activity against chloroquine-sensitive/mefloquine-resistant Plasmodium falciparum D6 by malaria SYBR green 1-based fluorescence (MSF) assay. In kind it is functional, organism-based.
Series [4] has as its system Plasmodium falciparum. Description: Antimalarial activity against chloroquine /mefloquine/pyrimethamine-resistant Plasmodium falciparum C235 by malaria SYBR green 1-based fluorescence (MSF) assay. In kind it is functional, organism-based.
For series [5], the system named is Plasmodium falciparum. The series is described as follows: Antigametocytocidal activity against Plasmodium falciparum NF54-pfs16-[…] early (1 to 3) gametocyte assessed as viability after 72 hrs by MitoTracker Red CM-H2XRos/micro-plate confocal imaging system. In kind it is functional, organism-based. The conditions noted are these: NF54, 72 h.
The test system of series [6] is Plasmodium falciparum. Description: Antigametocytocidal activity against Plasmodium falciparum NF54-pfs16-[…] late (4 to 6) gametocyte assessed as viability at 40 uM after 72 hrs by MitoTracker Red CM-H2XRos/micro-plate confocal imaging system. In kind it is functional. The conditions noted are these: NF54, 72 h.
For series [7], the system named is Plasmodium falciparum. Description: Antigametocytocidal activity against Plasmodium falciparum NF54-pfs16-[…] late (4 to 6) gametocyte assessed as viability at 120 uM after 72 hrs by MitoTracker Red CM-H2XRos/micro-plate confocal imaging system. The class given is functional. The conditions noted are these: NF54, 72 h.
In series [8] the target is Intercellular adhesion molecule 1 (Homo sapiens) (UniProt P05362). Description: Inhibition of human type O erythrocyte ICAM1-mediated Plasmodium falciparum infection with at 50 uM.
Sequence of Intercellular adhesion molecule 1 (Homo sapiens) (P05362 whole entry): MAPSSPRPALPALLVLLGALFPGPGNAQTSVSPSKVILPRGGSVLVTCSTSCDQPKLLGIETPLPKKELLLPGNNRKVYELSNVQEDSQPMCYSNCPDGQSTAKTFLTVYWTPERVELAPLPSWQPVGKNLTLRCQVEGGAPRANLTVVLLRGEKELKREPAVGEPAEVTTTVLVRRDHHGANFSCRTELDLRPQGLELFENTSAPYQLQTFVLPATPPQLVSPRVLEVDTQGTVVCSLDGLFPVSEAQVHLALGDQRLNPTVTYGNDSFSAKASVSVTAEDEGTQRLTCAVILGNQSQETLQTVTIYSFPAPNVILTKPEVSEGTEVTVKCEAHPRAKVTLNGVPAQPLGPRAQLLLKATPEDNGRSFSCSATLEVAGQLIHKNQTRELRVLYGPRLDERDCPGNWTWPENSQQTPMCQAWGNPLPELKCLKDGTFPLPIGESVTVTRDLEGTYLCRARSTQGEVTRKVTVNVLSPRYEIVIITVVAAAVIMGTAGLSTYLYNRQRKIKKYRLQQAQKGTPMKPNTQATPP
The subject of series [9] is Plasmodium falciparum. Description: Antigametocytocidal activity against Plasmodium falciparum NF54-pfs16-[…] late (4 to 6) gametocyte assessed as viability after 72 hrs by MitoTracker Red CM-H2XRos/micro-plate confocal imaging system. The conditions noted are these: NF54, 72 h. In kind it is functional, organism-based.

Converted amounts (≈) assume the structure as drawn.

Regarding `O=c1c(O)c(-c2ccc(O)c(O)c2)oc2c(CNCc3cccc(Cl)c3)c(O)cc(O)c12`, the concentration in solution in series [1] (solubility at 1000 µM) came to 107 µM (≈ 48.8 µg/mL). In addition, the IC50 in the series with Plasmodium falciparum [2] came to 260 nM; in the series with Plasmodium falciparum [3] it was 190 nM; in the series with Plasmodium falciparum [4], 220 nM.
With `O=c1c(O)c(-c2ccc(O)c(O)c2)oc2cc(O)cc(O)c12` [QUERCETIN], the solubility at 1000 µM in series [1] was found to be 44 µM (≈ 13.3 µg/mL). In addition, the IC50 in the series on Plasmodium falciparum [2] stood at 2900 nM; in the series on Plasmodium falciparum [3], 9000 nM; in the series with Plasmodium falciparum [4], 13000 nM.
In series [1], `O=c1c(O)c(-c2ccc(O)c(O)c2)oc2c(CNCCc3ccc(Cl)cc3Cl)c(O)cc(O)c12` showed a solubility at 1000 µM of 168 µM (≈ 84.7 µg/mL). Further, the IC50 was 71 nM with Plasmodium falciparum [2], 65 nM in the series with Plasmodium falciparum [3], 79 nM with Plasmodium falciparum [4] and 9670 nM with Plasmodium falciparum [5]. Moreover, in the series with Plasmodium falciparum [6], the inhibition at 40 µM came to 100%.
Turning to `CCN(CC)CCCC(C)Nc1ccnc2cc(Cl)ccc12` (stereo unspecified) [CHLOROQUINE], in the series on Plasmodium falciparum [7], the inhibition at 120 µM came out at 100%.
With `O[C@@H](c1cc(C(F)(F)F)nc2c(C(F)(F)F)cccc12)[C@H]1CCCCN1` [(S,R)-MEFLOQUINE], the IC50 in the series on Plasmodium falciparum [2] was 7 nM; with Plasmodium falciparum [4], 77 nM.
As for `O=c1c(O)c(-c2ccc(O)c(O)c2)oc2c(CNCc3ccco3)c(O)cc(O)c12`, in series [1], the concentration in solution (solubility at 1000 µM) was 40 µM (≈ 16.5 µg/mL). Besides, the IC50 with Plasmodium falciparum [2], in the series with Plasmodium falciparum [3] and in the series on Plasmodium falciparum [4] was over 2230 nM throughout.
The compound `O=c1c(O)c(-c2ccc(O)c(O)c2)oc2c(CNCc3ccccc3)c(O)cc(O)c12` yielded a solubility at 1000 µM in series [1] of 49 µM (≈ 20.6 µg/mL). The IC50 in the series with Plasmodium falciparum [2], with Plasmodium falciparum [3] and in the series with Plasmodium falciparum [4] was over 2180 nM in each case.
Take `O=c1c(O)c(-c2ccc(O)c(O)c2)oc2c(CNCCc3cccc(F)c3)c(O)cc(O)c12`: the solubility at 1000 µM in series [1] is 275 µM (≈ 125 µg/mL). In addition, the IC50 in the series on Plasmodium falciparum [2] amounted to 130 nM; with Plasmodium falciparum [3], 69 nM; with Plasmodium falciparum [4], 88 nM.
The corresponding values for `O=c1c(O)c(-c2ccc(O)c(O)c2)oc2c(CNCC3CCCO3)c(O)cc(O)c12` (stereo unspecified) are 39 µM (≈ 16.2 µg/mL), over 2210 nM, over 2210 nM and over 2210 nM.
With `Oc1cc(O)c2c(c1)O[C@H](c1ccc(O)c(O)c1)[C@@H](O)C2` [CIANIDANOL], the figures for the IC50 in the series with Plasmodium falciparum [2], in the series with Plasmodium falciparum [3] and with Plasmodium falciparum [4] were 6000 nM, 6700 nM and 5900 nM, respectively.
In turn, `O=c1c(O)c(-c2ccc(O)c(O)c2)oc2c(CNCCc3ccc(Cl)cc3)c(O)cc(O)c12` displayed a solubility at 1000 µM in series [1] of 99 µM (≈ 46.5 µg/mL). Moreover, the concentration for half-maximal inhibition (IC50) with Plasmodium falciparum [2] came to 1900 nM; with Plasmodium falciparum [3], 830 nM; in the series with Plasmodium falciparum [4] it was 1200 nM.
As for `O=C(O[C@@H]1Cc2c(O)cc(O)cc2O[C@@H]1c1cc(O)c(O)c(O)c1)c1cc(O)c(O)c(O)c1` [EPIGALOCATECHIN GALLATE], the IC50 in the series with Plasmodium falciparum [2] is 1400 nM; with Plasmodium falciparum [3] it was 73 nM; with Plasmodium falciparum [4], 610 nM. This compound showed an inhibition in [8] of 85%.
As to `O=c1c(O)c(-c2ccc(O)c(O)c2)oc2c(CNCCc3ccc(F)cc3)c(O)cc(O)c12`, the solubility at 1000 µM in [1] came to 136 µM (≈ 61.7 µg/mL). For the same compound, the values for the IC50 in the series with Plasmodium falciparum [2], in the series with Plasmodium falciparum [3] and with Plasmodium falciparum [4] were 290 nM, 140 nM and 150 nM, respectively.
For the compound `O=c1c(O)c(-c2ccc(O)c(O)c2)oc2c(CNCCc3ccccc3)c(O)cc(O)c12`, in series [1], the concentration in solution (solubility at 1000 µM) came to 41 µM (≈ 17.9 µg/mL). The IC50 with Plasmodium falciparum [2] is over 2120 nM; with Plasmodium falciparum [3], 2110 nM; in the series with Plasmodium falciparum [4], over 2120 nM.
The compound `O=c1c(O)c(-c2ccc(O)c(O)c2)oc2c(CNCCc3ccccc3F)c(O)cc(O)c12` yielded a solubility at 1000 µM in [1] of 95 µM (≈ 43.1 µg/mL). The IC50 came out at 240 nM in the series with Plasmodium falciparum [2], 110 nM with Plasmodium falciparum [3] and 180 nM in the series on Plasmodium falciparum [4].
For `O=c1c(O)c(-c2ccc(O)c(O)c2)oc2c(CNCc3ccc(F)cc3)c(O)cc(O)c12`, the solubility at 1000 µM in [1] amounted to 212 µM (≈ 93.2 µg/mL). The IC50 was 720 nM in the series on Plasmodium falciparum [2], 410 nM in the series on Plasmodium falciparum [3] and 700 nM in the series with Plasmodium falciparum [4].
The compound `O=c1c(O)c(-c2ccc(O)c(O)c2)oc2c(CNCc3ccc(Cl)cc3)c(O)cc(O)c12` gave a solubility at 1000 µM in series [1] of 110 µM (≈ 50.1 µg/mL). Besides, the IC50 in the series on Plasmodium falciparum [2] worked out at 590 nM; with Plasmodium falciparum [3] it was 370 nM; in the series with Plasmodium falciparum [4], 430 nM.
For the compound `C[C@H]1[C@H](OC(=O)CCC(=O)O)O[C@@H]2O[C@@]3(C)CC[C@H]4[C@H](C)CC[C@@H]1[C@@]24OO3` [ARTESUNATE], in the series with Plasmodium falciparum [5], the IC50 is 3 nM.
On to `CN1CCN(Cc2c(O)cc(O)c3c(=O)c(O)c(-c4ccc(O)c(O)c4)oc23)CC1`, for which, in series [1], the solubility at 1000 µM was 131 µM (≈ 54.3 µg/mL). The results for the IC50 in the series on Plasmodium falciparum [2], in the series with Plasmodium falciparum [3] and with Plasmodium falciparum [4] were 2400 nM, 2900 nM and 5300 nM, respectively.
On to `C[C@@H]1CC[C@H]2[C@@H](C)C(=O)O[C@@H]3O[C@@]4(C)CC[C@@H]1[C@]32OO4` [ARTEMISININ], for which the concentration for half-maximal inhibition (IC50) with Plasmodium falciparum [2] was 7 nM; with Plasmodium falciparum [3], 9 nM; in the series with Plasmodium falciparum [4], 13 nM.
On to `O=c1c(O)c(-c2ccc(O)c(O)c2)oc2c(CNCCc3cccc(Cl)c3)c(O)cc(O)c12`, for which the solubility at 1000 µM in [1] came out at 199 µM (≈ 93.5 µg/mL). Also, the IC50 came out at 79 nM with Plasmodium falciparum [2], 69 nM in the series with Plasmodium falciparum [3], 80 nM with Plasmodium falciparum [4] and 6790 nM in the series with Plasmodium falciparum [5]. Further, the inhibition at 40 µM in the series on Plasmodium falciparum [6] was 100%.
Consider `O=c1c(O)c(-c2ccc(O)c(O)c2)oc2c(CNCc3cccc(F)c3)c(O)cc(O)c12`, for which, in [1], the solubility at 1000 µM was found to be 123 µM (≈ 54 µg/mL). Besides, the IC50 in the series with Plasmodium falciparum [2] came out at 690 nM; in the series with Plasmodium falciparum [3] it was 510 nM; with Plasmodium falciparum [4], 620 nM.
As to `COc1ccc(C[C@H](N)C(=O)N[C@H]2[C@@H](O)[C@H](n3cnc4c(N(C)C)ncnc43)O[C@@H]2CO)cc1` [PUROMYCIN], the IC50 with Plasmodium falciparum [5] came to 175 nM; in the series on Plasmodium falciparum [9], 194 nM.
As to `O=c1c(O)c(-c2ccc(O)c(O)c2)oc2c(CN3CCCCC3)c(O)c(CN3CCCCC3)c(O)c12`, in series [1], the solubility at 1000 µM was determined as 247 µM (≈ 123 µg/mL). Also, the IC50 came to 1200 nM in the series with Plasmodium falciparum [2], 1700 nM with Plasmodium falciparum [3] and 3100 nM in the series on Plasmodium falciparum [4].
Take `O=c1c(O)c(-c2ccc(O)c(O)c2)oc2c(CNCCc3c(Cl)cccc3Cl)c(O)cc(O)c12`: in [1], the solubility at 1000 µM came out at 199 µM (≈ 100 µg/mL). In addition, the results for the IC50 in the series with Plasmodium falciparum [2], with Plasmodium falciparum [3] and in the series on Plasmodium falciparum [4] were 230 nM, 160 nM and 150 nM, respectively.
Consider `O=c1c(O)c(-c2ccc(O)c(O)c2)oc2c(CNCCc3ccccc3Cl)c(O)cc(O)c12`, for which the concentration in solution in series [1] (solubility at 1000 µM) came to 85 µM (≈ 39.9 µg/mL). For the same compound, the IC50 was 290 nM with Plasmodium falciparum [2], 250 nM in the series with Plasmodium falciparum [3] and 260 nM in the series on Plasmodium falciparum [4].
